Assay results from different studies.
Protocols differ between the studies behind these lines.
Target: Dual specificity protein kinase TTK (TTK, Homo sapiens, UniProt P33981)
Residues used in one study (P33981 1-857): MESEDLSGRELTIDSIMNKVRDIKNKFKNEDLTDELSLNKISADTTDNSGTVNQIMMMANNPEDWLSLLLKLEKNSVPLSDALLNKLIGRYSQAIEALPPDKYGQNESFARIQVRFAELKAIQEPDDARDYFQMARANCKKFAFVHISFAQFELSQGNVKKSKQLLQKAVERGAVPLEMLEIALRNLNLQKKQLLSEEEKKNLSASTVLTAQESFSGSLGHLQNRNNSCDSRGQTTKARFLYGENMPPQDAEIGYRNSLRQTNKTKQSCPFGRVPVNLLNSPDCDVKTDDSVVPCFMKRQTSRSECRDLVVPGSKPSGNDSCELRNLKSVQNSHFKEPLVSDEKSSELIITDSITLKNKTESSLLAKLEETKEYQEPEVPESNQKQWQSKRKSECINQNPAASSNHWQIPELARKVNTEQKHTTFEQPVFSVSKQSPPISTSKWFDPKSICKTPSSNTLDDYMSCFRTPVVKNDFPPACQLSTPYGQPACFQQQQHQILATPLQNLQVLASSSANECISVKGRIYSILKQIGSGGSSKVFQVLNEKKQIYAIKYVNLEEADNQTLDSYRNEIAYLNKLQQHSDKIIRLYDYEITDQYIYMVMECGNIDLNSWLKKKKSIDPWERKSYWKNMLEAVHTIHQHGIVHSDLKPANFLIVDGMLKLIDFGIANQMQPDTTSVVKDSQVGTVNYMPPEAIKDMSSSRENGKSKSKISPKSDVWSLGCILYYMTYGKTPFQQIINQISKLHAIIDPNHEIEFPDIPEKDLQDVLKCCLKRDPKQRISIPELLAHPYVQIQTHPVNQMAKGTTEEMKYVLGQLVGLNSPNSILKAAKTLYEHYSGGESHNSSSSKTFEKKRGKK

SMILES | observed | technique | tested at | remaining binding [%]
N[C@H]1CCN(c2nccc(-c3cnn4ncccc34)n2)C1 | binding |  | 1 µM | 93
c1cncc(-c2cccc(Nc3nccc(NC4CCCCC4)n3)c2)c1 | binding | competition with immobilised ligand | 10 µM | 30
CN(C)c1nccc(-c2cnc3ncccn23)n1 | binding |  | 1 µM | 74
CNC(=O)Nc1ccc2c(c1)CC[C@@]21OC(=O)N(CC(=O)N(Cc2ccc(F)cc2)[C@@H](C)C(F)(F)F)C1=O | cell-free assay | competition with immobilised ligand | 1 µM | 100
O=C(c1ccc(Nc2ncc(Cl)c(-c3cc4ccccc4s3)n2)cc1)N1CCC(N2CCCC2)CC1 | binding | competition with immobilised ligand | 1 µM | 41
CN(c1nccc(-c2cnn3ncccc23)n1)C1CC1 | binding |  | 1 µM | 69
CO[C@@H](C)c1c(Nc2ccc([C@H](N(C)C(=O)C3CCS(=O)(=O)CC3)C(F)(F)F)cc2)cnc2cc(Cl)nn12 | cell-free assay | competition with immobilised ligand | 1 µM | 77
COc1ncc2cc3ccccc3nc2c1C#N | cell-free assay | competition with immobilised ligand | 5 µM | 85
CCC(=O)N[C@H]1CC[C@@H](C(=O)N(C)c2ccc(-c3nc4ccccc4o3)cc2)C1 | cell-free assay | competition with immobilised ligand | 1 µM | 100
C[C@@H]1CCN(c2nccc(-c3cnn4ncccc34)n2)C1 | binding |  | 1 µM | 46
N#CC1(c2ccccn2)CCN(Cc2cc(C(=O)N3CCCC3)c(=O)n3ccccc23)CC1 | cell-free assay | competition with immobilised ligand | 1 µM | 98
COc1cnc(Nc2cccc(S(N)(=O)=O)c2)nc1N1CCN(c2ccccc2)C(=O)C1 | binding | competition with immobilised ligand | 1 µM | 77
CCCCN(CCCC)C(=O)CN1C[C@H](c2cc(OC)c3c(c2)OCO3)[C@@H](C(=O)O)[C@@H]1CC(C)(C)CCC | cell-free assay | competition with immobilised ligand | 1 µM | 100
C[C@@H](c1ccc(-n2cnc3c(N)ncnc32)cc1)N1CCc2nn(C)c(Cc3ccccc3)c2C1=O | binding | competition with immobilised ligand | 0.1 µM | 85
CN(C)c1ncc(F)c(-c2cnn3ncccc23)n1 | binding |  | 1 µM | 66
O=C(N[C@H]1CCCCC/C=C\C2C[C@@]2(C(=O)O)NC(=O)[C@@H]2C[C@@H](Oc3ccncc3)CN2C1=O)OC1CCCC1 (some centres unmarked) | binding | competition with immobilised ligand | 1 µM | 79
O=C(c1ccc(Nc2ncc(Cl)c(-c3ccc(Cl)s3)n2)cc1)N1CCC(N2CCCC2)CC1 | binding | competition with immobilised ligand | 1 µM | 26
COc1cnc(Nc2cccc(S(N)(=O)=O)c2)nc1N1CCN(c2ccccc2)CC1 | binding | competition with immobilised ligand | 1 µM | 83
Cc1cnc(Nc2ccc(C(=O)N3CCC(N4CCCC4)CC3)cc2)nc1-c1cc2ccccc2s1 | binding | competition with immobilised ligand | 1 µM | 26
O=C(Nc1c[nH]nc1C(=O)NC1CCNCC1)c1cc(F)cc(F)c1 | binding | competition with immobilised ligand | 1 µM | 100
